Results of several laboratories.
Lines come from different studies, so protocols differ.

Structure (SMILES) | target or system | assay | test system | conditions | quantity | value
CC(=O)c1c([O-])cc(C)oc1=O.[Na+] |  |  | rat, serum | oral, 200 mg/kg | AUC(0-t) | 3190 µg·h/mL
Cn1cc2c3c1C(=O)C(N)=CC3=NCC2 | HCT-116 | cell growth or viability, MTT |  | 72 h | CC50 | 2000 nM
Cn1c2cccc(=O)c-2nc2ccccc21 |  |  | PAMPA | 40 µM, 5 h, pH 7.4 | Papp | 8.6 ×10⁻⁶ cm/s
COCC1=N[C@@]2(O)[C@H](C(=O)N(C)OC)[C@@H](c3ccccc3)[C@]3(c4ccc(OC)cc4)Oc4cc(OC)cc(OC)c4[C@]23N1 |  |  | PAMPA | 50 µM, 30 min, pH 7.4 | Papp | 783 ×10⁻⁶ cm/s
C#CCN(C)CCCCCCOCc1ccc(CN(C)c2c3c(nc4ccccc24)CCCC3)cc1 |  |  | male Sprague-Dawley rat, plasma | intravenous, 1 mg/kg | AUC(0-inf) | 170 ng·h/mL
Cn1cc2c3c1C(=O)C(N)=CC3=[N+](C)CC2 | HCT-116 | cell growth or viability, MTT |  | 72 h | CC50 | 1000 nM
C[C@]12CC[C@H]3[C@@H](CC=C4CC(O)CC[C@@]43CO)[C@@H]1CCC2O (some centres unmarked) |  |  | rat, plasma | intravenous, 1 mg/kg | AUC | 167 ng·h/mL
[2H]C([2H])([18F])[C@]([2H])(N)C(=O)O | U-87 MG |  | bone | 110 min, tumour-bearing | tracer uptake | 1.73 %ID/g
